# Experimental data from different studies.
# Protocols differ between the studies behind these lines.
# Target: Serine/threonine-protein kinase Nek1 (NEK1, Homo sapiens, UniProt Q96PY6)
# Sequence (Q96PY6 1-1258, as in one of the studies): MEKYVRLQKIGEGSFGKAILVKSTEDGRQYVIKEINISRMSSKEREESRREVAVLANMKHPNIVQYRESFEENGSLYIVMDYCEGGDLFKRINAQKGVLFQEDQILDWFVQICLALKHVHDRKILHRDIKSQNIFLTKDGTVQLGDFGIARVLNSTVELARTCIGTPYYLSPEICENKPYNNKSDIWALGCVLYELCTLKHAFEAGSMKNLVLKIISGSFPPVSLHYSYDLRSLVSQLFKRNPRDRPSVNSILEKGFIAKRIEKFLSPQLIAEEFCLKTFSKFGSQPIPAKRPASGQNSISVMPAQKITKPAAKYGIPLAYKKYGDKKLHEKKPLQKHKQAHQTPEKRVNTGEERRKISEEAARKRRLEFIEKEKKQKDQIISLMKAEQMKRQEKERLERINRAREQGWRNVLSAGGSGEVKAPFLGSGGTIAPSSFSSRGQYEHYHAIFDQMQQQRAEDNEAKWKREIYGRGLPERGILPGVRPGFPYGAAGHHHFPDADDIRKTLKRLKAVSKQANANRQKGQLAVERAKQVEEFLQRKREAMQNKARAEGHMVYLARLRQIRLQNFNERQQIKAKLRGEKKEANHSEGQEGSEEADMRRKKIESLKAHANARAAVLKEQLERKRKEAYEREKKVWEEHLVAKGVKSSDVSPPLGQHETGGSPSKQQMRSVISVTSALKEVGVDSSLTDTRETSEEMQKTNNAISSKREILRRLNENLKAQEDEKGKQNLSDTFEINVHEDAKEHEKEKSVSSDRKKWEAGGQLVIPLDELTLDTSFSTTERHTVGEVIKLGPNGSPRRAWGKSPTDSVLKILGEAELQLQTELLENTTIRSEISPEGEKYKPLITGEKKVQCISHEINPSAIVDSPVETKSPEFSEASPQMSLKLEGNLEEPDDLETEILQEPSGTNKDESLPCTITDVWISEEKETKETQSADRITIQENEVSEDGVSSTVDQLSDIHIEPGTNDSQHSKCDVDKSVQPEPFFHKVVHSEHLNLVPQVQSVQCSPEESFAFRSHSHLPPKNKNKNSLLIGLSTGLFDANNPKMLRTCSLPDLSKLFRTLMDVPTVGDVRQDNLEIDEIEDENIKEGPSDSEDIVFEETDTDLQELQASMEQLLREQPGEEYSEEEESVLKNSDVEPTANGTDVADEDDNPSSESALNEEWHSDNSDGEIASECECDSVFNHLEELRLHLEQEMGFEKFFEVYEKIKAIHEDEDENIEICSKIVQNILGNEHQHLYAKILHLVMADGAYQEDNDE
SMILES,assay,conditions,measurement,result
COc1ccc2oc(-c3ccc4nc(N)oc4c3)c/c(=N\c3ccccc3NC(=O)CCN)c2c1,binding,1 µM,remaining binding,108%
COc1ccc2[nH]c3c4[nH]c5ccc(OC)cc5c4c4c(c3c2c1)C(=O)NC4=O,binding,1 µM,remaining binding,100%
C1=C/COCc2cc(ccc2OCCN2CCCC2)Nc2nccc(n2)-c2cccc(c2)COC/1,binding,0.1 µM,remaining binding,98%
CC#CC(=O)N1CCC[C@H]1c1nc(-c2ccc(C(=O)Nc3ccccn3)cc2)c2c(N)nccn12,"enzyme activity, inhibitor",1 µM,inhibition,8%
Cc1cc(O)c(-c2ccc([C@@H](C)CN(C)C)cc2)c2c1[nH]c(=O)c1sccc12,"enzyme activity, inhibitor",0.1 µM,inhibition,-3.68%
C#Cc1cc(-c2cc(Nc3nc(N[C@@H](C)c4ccc(F)cn4)ncc3Cl)n[nH]2)ccc1C=O,"enzyme activity, inhibitor",0.2 µM,inhibition,70.2%
CO[C@@H]1[C@H](N(C)C(=O)c2ccccc2)C[C@H]2O[C@]1(C)n1c3ccccc3c3c4c(c5c6ccccc6n2c5c31)C(=O)NC4,"enzyme activity, inhibitor",1 µM,inhibition,0%
C[C@H]1CC[C@H](n2c3cnccc3c3cnc(Nc4ccc5c(n4)CCN(C(=O)CO)C5)nc32)CC1,cell-free assay,1 µM,remaining signal,85%
CCCCC(=O)Nc1ccc(-c2ccc3ncn(CCC)c(=O)c3c2)cn1,"binding, competition with immobilised ligand",0.5 µM,remaining binding,95%
